Screening data (PubChem)
Most compounds without a hit are left out; they make up all but 12% or so of the library.
Diaphorase inh – diaphorase inhibition or chemical oxidation counter-screen; diaphorase resazurin-to-resorufin fluorescence, NADH, 16 min; bacterial (C. kluyveri) enzyme, not human; inhibition, % at 20 µM; actives 0.69% (n = 190,000); AID 1217;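 active = primary screen inhibition at 20 µM above a set limit, cut at about 50% in these data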
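controls = No-NADH positive control and DMSO neutral control | system = Clostridium kluyveri diaphorase enzyme | timing = reaction incubation of 16 min at room temperature | signal = resorufin fluorescence 544/590 nm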
ROMK primary – human ROMK K+ channel modulation, primary screen; P48048; Tet-inducible ROMK, thallium flux fluorescence; actives lie on both sides; B-score at 10 µM; actives 2% (n = 130,000);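 active = signal ratio slope over the read window, or its plate-corrected B-score, at least 3 SD from the plate mean, either direction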;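 also: B-score of the F/F0 ratio slope over 7 to 12 s after thallium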
Target sequence (P48048 whole entry, looked up): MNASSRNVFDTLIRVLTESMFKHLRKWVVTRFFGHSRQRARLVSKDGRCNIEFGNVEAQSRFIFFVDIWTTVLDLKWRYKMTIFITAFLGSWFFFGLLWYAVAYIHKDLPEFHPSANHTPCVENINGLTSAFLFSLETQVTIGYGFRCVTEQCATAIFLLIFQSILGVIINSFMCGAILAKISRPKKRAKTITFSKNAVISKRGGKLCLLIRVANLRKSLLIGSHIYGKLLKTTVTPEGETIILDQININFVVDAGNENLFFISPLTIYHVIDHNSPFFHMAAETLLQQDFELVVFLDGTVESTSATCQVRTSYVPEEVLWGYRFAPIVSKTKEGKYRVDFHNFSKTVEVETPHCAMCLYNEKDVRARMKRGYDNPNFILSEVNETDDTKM
Diaphorase act – counter-screen for diaphorase-based assays: diaphorase activators and chemical reducers | Diaphorase/resazurin coupled assay, resorufin fluorescence, 16 min; stronger effect = higher value; 1 = vehicle wells, 0 = NADH-free wells | actives 0.005% (n = 190,000) | activation factor at 20 µM;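 active = diaphorase activity raised at least twofold by the compound at 20 µM; inactive = activation factor below 2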
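Assay system: bacterial diaphorase enzyme (C. kluyveri) / Input: enzyme 0.07 U/mL final / Medium: 50 mM HEPES pH 7.4 with 4.542 mM MgCl2, 0.005% Tween 20 / Doses: single compound dose of 20 µM, 1% DMSO final / Incubation: 16 min enzyme reaction, ambient temperature / Signal: fluorescence, excitation 544 nm and emission 590 nm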
Lmaj promast – inhibitors of Leishmania major promastigote growth; inhibition, % at 10 µM; Leishmania major promastigotes, resazurin fluorescence viability; actives 9% (n = 200,000); in the data active = inhibition above about 50%;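 also: promastigotes grown with compound for 44 hours at 28 °C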
WT yeast gro inh – growth inhibition of WT yeast, mitochondrial fusion screen | actives 2.1% (n = 190,000) | AID 1362 | mitochondrial fusion phenotypic screen, WT strain | inhibition, % at 10 µM; in the data active = inhibition above about 58%; tested in S. cerevisiae
KCC2 mod – modulates chloride dependent transport by human KCC2; B-score of Tl+ flux slope (higher = more flux/activation; lower = inhibition) at 10 µM; AID 1456; actives 2.2% (n = 190,000); KCC2 cells, thallium flux FluoZin-2 fluorescence;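 active = thallium flux slope and its plate-corrected score both differing from the plate sample mean at a set confidence after two filtering rounds, in either direction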;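 also: slope of fluorescence scaled to starting intensity during 10 to 20 s after thallium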
KCC2 secondary – confirmation of human KCC2 transport modulators; shares compounds with KCC2 mod; HEK293-KCC2, thallium flux, FluoZin2 fluorescence; stronger effect = higher value; normalised thallium flux (F/F0 slope) at 10 µM; actives 15% (n = 3,700);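 active = thallium flux slope above the same plate's solvent-only control mean plus 3 SD; inconclusive = the two replicate wells disagree; inactive = no significant difference from solvent-only control wells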
KCC2 bumet counter – thallium flux persisting under bumetanide in KCC2 cells, counter-screen secondary assay; AID 1714; HEK293-KCC2 + bumetanide/ouabain, thallium flux FluoZin2; stronger effect = higher value; actives 49% (n = 3,700); normalized thallium flux at 10 µM; shares compounds with KCC2 mod;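 active = thallium entry rate above the same plate's blocked-transporter control wells by more than 3 SD; inconclusive = the two repeat wells disagree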;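 also: raw slope of fluorescence over initial fluorescence between 10 and 20 s after thallium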
KCC2 secondary2 – KCC2 (human) modulation, second secondary assay | HEK293-KCC2, thallium flux FluoZin2 fluorescence; actives lie on both sides; F/F0 rise rate, 10–20 s post-thallium | AID 1715 | shares compounds with KCC2 mod | actives 23% (n = 3,700) | normalized thallium flux at 10 µM;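 active = thallium flux slope more than 3 SD above or below the plate's solvent-only control mean, mostly below; inconclusive = the two repeat wells disagreed; inactive = no significant shift from solvent-only controls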
HEK counter1 – counter-screen for KCC2 modulators: effect in parental HEK293 cells. thallium flux FluoZin2, ouabain; baseline-ratio fluorescence slope, 10–20 s after thallium. thallium flux rate (normalised fluorescence) at 10 µM. shares compounds with KCC2 mod. actives 46% (n = 3,700);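 active = thallium flux rate significantly above the same plate's solvent-only control wells, beyond their mean plus 3 SD; inconclusive = the two replicate wells gave conflicting results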
KCC2 retest ouab – confirmation of human KCC2 modulators with ouabain; AID 1717; actives 48% (n = 3,700); HEK293-KCC2, thallium flux FluoZin2 fluorescence; bidirectional: low = inhibitor, high = activator; shares compounds with KCC2 mod; raw Tl+ flux slope (below DMSO = inhibition, above = activation) at 10 µM;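 active = thallium flux slope beyond 3 SD from same-plate DMSO control mean in most replicates, usually higher, sometimes lower; inconclusive = repeat tests gave conflicting results; inactive = no significant difference from controls in most replicates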;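 also: slope of initial-normalized fluorescence between seconds 10 and 20 after thallium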
HEK counter2 – parental HEK flux effect, counter-screen 2 | shares compounds with KCC2 mod | HEK293 parental, thallium flux FluoZin-2 fluorescence slope | thallium flux slope at 10 µM | actives 33% (n = 3,700) | AID 1718;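 active = thallium flux slope above the same plate's solvent-control mean plus 3 SD in both duplicate wells; inconclusive = duplicate wells that disagreed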;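 also: run without ouabain in cells lacking the KCC2 cotransporter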
Hits are given with their value; - = inactive; ? = inconclusive; . = no result given.

SMILES | Diaphorase inh | ROMK primary | Diaphorase act | Lmaj promast | WT yeast gro inh | KCC2 mod | KCC2 secondary | KCC2 bumet counter | KCC2 secondary2 | HEK counter1 | KCC2 retest ouab | HEK counter2
CC(C)(C)c1ccc(NC(=O)Nc2ccc(F)cc2)cc1 | - | - | - | - | - | - | . | . | . | . | . | .
COC(=O)c1cccc(NC(=O)c2nn(C)c(=O)c3ccccc23)c1 | - | . | - | - | - | - | . | . | . | . | . | .
CC(=O)Nc1sc(-c2ccc(Cl)cc2)nc1-c1ccccc1 | . | - | . | . | . | 7.3 | 0.019 | 0.055 | - | 0.0092 | - | -
O=C(COC(=O)CCN1C(=O)/C(=C\C=C\c2ccccc2)SC1=S)Nc1cc(F)ccc1F | - | - | - | - | - | . | . | . | . | . | . | .
COc1ccc(S(=O)(=O)N2CCCCC2)cc1NC(=O)CSc1ncnc2ccccc12 | - | . | - | - | - | -3.3 | - | - | - | ? | 0.015 | -
COc1cc(SC)ccc1C(=O)Nc1nccs1 | - | - | - | - | - | - | . | . | . | . | . | .
Cc1nonc1NC(=O)CSc1nc(C2CCCCC2)nc2ccccc12 | - | . | - | - | - | -6.1 | ? | - | - | - | 0.015 | -
Cn1c(SCc2ccccc2Cl)nc2ccccc21 | - | - | - | - | - | -4.32 | ? | ? | 0.0244 | - | 0.014 | -
Oc1ccc(Cl)cc1C1=NNC(c2cccs2)C1 (stereo not given) | . | . | . | . | . | 68.4 | - | 0.0979 | ? | 0.0612 | 0.0771 | 0.0231
COc1cccc(SCC2CSc3nc4ccccc4c(=O)n32)c1 (stereo not given) | - | - | - | - | - | - | . | . | . | . | . | .
O=C(O)/C(=C\c1ccc(-c2ccc(F)cc2)o1)c1ccccc1 | - | - | - | - | - | -7 | - | 0.008 | - | - | 0.016 | -
COc1ccc(-n2cnnc2SCC(=O)Nc2cccc(S(=O)(=O)N3CCCCC3)c2)cc1 | - | - | - | - | - | - | . | . | . | . | . | .
COc1ccc2c(C)cc(SCC(=O)N(C)C3CCS(=O)(=O)C3)nc2c1 (stereo not given) | - | - | - | - | - | - | . | . | . | . | . | .
Cc1cc(NC(=O)CSc2nc3ccsc3c(=O)n2CCCC(=O)NCCc2ccccc2)no1 | - | - | - | - | - | - | . | . | . | . | . | .
CC1(C)CC(=O)C2=C(C1)c1c(ccc3ccccc13)NC2c1cc([N+](=O)[O-])cc([N+](=O)[O-])c1O (stereo not given) | - | - | - | - | - | -4.5 | - | - | 0.027 | ? | 0.016 | -
CCCCNC(=O)N1CCN(Cc2ccc(F)cc2)CC1 | - | - | - | - | - | - | . | . | . | . | . | .
O=C(c1ccccc1)c1ccc(OCC(O)CN2CCOCC2)cc1 (stereo not given) | . | - | . | - | . | - | . | . | . | . | . | .
Nc1ccc2c(c1)N=[N+]([O-])c1cc(N)ccc1C2 | . | . | . | . | . | - | . | . | . | . | . | .
Cc1cc(C)c(C#N)c(OCC(=O)c2ccccc2)n1 | - | - | - | - | - | - | - | - | ? | - | - | -
Cc1cc(C)nc(N2CCCC(C(=O)NCC(c3ccccc3)c3ccccc3)C2)n1 (stereo not given) | - | . | - | - | - | - | . | . | . | . | . | .
CCC(C)n1c(=S)[nH]c2ccccc2c1=O (stereo not given) | - | - | - | - | - | 101 | 0.042 | 0.14 | 0.055 | 0.13 | 0.11 | 0.039
O=C(NCCCN1CCOCC1)c1ccc(CNS(=O)(=O)c2ccc(Br)cc2)cc1 | - | - | - | - | - | - | . | . | . | . | . | .
Cc1cc(CNC(=O)c2ccc(C)c([N+](=O)[O-])c2)c2ccccc2n1 | - | - | - | - | - | - | . | . | . | . | . | .
COc1ccc(N)cc1-n1cnnn1 | - | - | - | - | - | - | . | . | . | . | . | .
COc1ccc(-c2nnc(NC(=O)c3cc(Cl)ccc3Cl)o2)cc1 | - | . | - | - | - | 23 | - | 0.055 | 0.044 | 0.039 | 0.05 | 0.031
SMILES | Diaphorase inh | ROMK primary | Diaphorase act | Lmaj promast | WT yeast gro inh | KCC2 mod | KCC2 secondary | KCC2 bumet counter | KCC2 secondary2 | HEK counter1 | KCC2 retest ouab | HEK counter2
Cn1c(=S)[nH]c2c(c1=O)C(C)(C)Cc1ccccc1-2 | - | - | - | - | - | 83 | 0.066 | 0.12 | 0.084 | 0.096 | 0.094 | 0.091
O=C(NC(=S)Nc1ccccc1[N+](=O)[O-])c1ccco1 | - | - | - | - | - | 25.4 | 0.0171 | 0.077 | - | 0.0321 | 0.0645 | 0.0161
CC(C)(C)C1CCc2onc(C(=O)Nc3cccnc3)c2C1 (stereo not given) | - | . | - | - | - | 6.5 | - | - | - | - | - | -
CCC1CCCCN1C(=S)NC(=O)c1ccc(F)c(S(=O)(=O)N2CCOCC2)c1 (stereo not given) | - | . | - | - | - | 3.2 | ? | 0.0188 | - | 0.0105 | 0.0288 | ?
O=S(=O)(NC(=S)NC1CCCCC1)c1ccc(Br)cc1 | - | - | - | - | - | 11 | 0.012 | 0.028 | - | 0.023 | 0.033 | 0.012
COc1ccc(CN2C(=O)CS(=O)CC2=O)cc1OC | - | . | - | - | - | . | . | . | . | . | . | .
CCOc1ccc(C(=O)N2CCCC(c3nc(-c4cccs4)no3)C2)cc1 (stereo not given) | . | . | . | . | . | - | . | . | . | . | . | .
CCn1c(CSc2nc3ccccc3n2C)nc2ccccc21 | - | . | - | - | - | -3.99 | ? | - | 0.0221 | ? | 0.0142 | -
Cc1c(C)[n+](=O)c(-c2cccs2)c(C)n1[O-] | - | . | - | - | - | . | . | . | . | . | . | .
Cc1nn2c(NCC(C)C)c3c(nc2c1-c1ccccc1)CCC3 | - | . | - | - | - | 9.49 | - | - | - | - | - | -
N#Cc1ccsc1NC(=O)c1ccc(Cl)c([N+](=O)[O-])c1 | . | . | . | . | . | -5.3 | - | - | 0.022 | - | ? | -
